Reference: ChEMBL document CHEMBL1142569, “Two new hepatoprotective stilbene glycosides from Acer mono leaves” (J Nat Prod, 2005)
Calls of active or inactive are those of the source. No cut-off for these calls is given here.

system: Hepatocyte; test: Hepatoprotective activity against H2O2-induced hepatotoxicity in Wistar rat hepatocytes assessed as reduction in glutamic pyruvate transaminase release after 1 hr relative to control; format: functional, cell-based
Procedure, shortened: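 Hepatocytes from male Wistar rats were isolated by collagenase perfusion and cultured for one day after plating. Cells were pretreated with or without compound for 1 h, then exposed to 12 mM H2O2 for 1.5 h. GPT released into the medium was measured by the Reitman-Frankel method. Relative protection (%) = 100 × (H2O2-treated − sample)/(H2O2-treated − unchallenged control). Mean ± SD, n = 3.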

Row | SMILES | Activity
1 | O=C1C[C@@H](c2ccc(O)cc2)Oc2cc(O[C@@H]3O[C@H](CO)[C@@H](O)[C@H](O)[C@H]3O)cc(O)c21 | inactive
2 | COc1cc(/C=C/c2ccc(O)cc2)cc(O[C@@H]2O[C@H](CO[C@@H]3OC[C@](O)(CO)[C@H]3O)[C@@H](O)[C@H](O)[C@H]2O)c1 | Active
3 | O=c1c(O)c(-c2ccc(O)c(O)c2)oc2cc(O)cc(O)c12 | Active
4 | C[C@@H]1O[C@@H](Oc2c(-c3ccc(O)c(O)c3)oc3cc(O)cc(O)c3c2=O)[C@H](O)[C@H](O)[C@H]1O | inactive
5 | O=C1C[C@@H](c2ccc(O)c(O)c2)Oc2cc(O[C@@H]3O[C@H](CO)[C@@H](O)[C@H](O)[C@H]3O)cc(O)c21 | inactive
6 | COc1cc(/C=C/c2ccc(O)cc2)cc(O[C@@H]2O[C@H](CO)[C@@H](O)[C@H](O)[C@H]2O)c1 | Active
7 | O=c1ccoc2cc(O[C@@H]3O[C@H](CO)[C@@H](O)[C@H](O)[C@H]3O)cc(O)c12 | inactive
8 | O=C1C[C@@H](c2ccc(O)c(O)c2)Oc2cc(O)cc(O)c21 | inactive
9 | O=C1C[C@@H](c2ccc(O)cc2)Oc2cc(O)cc(O)c21 | inactive

system: Hepatocyte; test: Hepatoprotective activity against H2O2-induced hepatotoxicity in Wistar rat hepatocytes assessed as reduction in glutamic pyruvate transaminase release at 100 uM after 1 hr relative to control; format: functional, cell-based

Row | SMILES | Activity
10 | COc1cc(C2Oc3cc([C@H]4Oc5cc(O)cc(O)c5C(=O)[C@@H]4O)ccc3OC2CO)ccc1O (stereo not given in full) | Active
